Measurements: ChEMBL document CHEMBL1123578, “Stereochemical studies on the cytochrome P-450 catalyzed oxidation of (S)-nicotine to the (S)-nicotine delta 1'(5')-iminium species” (J Med Chem, 1987)

How the values were obtained:
Assay type in all cases: functional
Settings in all cases: Microsome
[1] = organism: Homo sapiens; assay: Percent Deuterium retention was measured for the corresponding alpha-cyano amine in the human liver microsomes and value from experiment I are reported.
In short: (§1)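 Human liver microsomes from three separate sources (homogenized in 4 mL KCl/g liver), 3 mg protein/mL. E or Z (S)-nicotine-5'-d1 (0.5 mM) was incubated 30 min at 37 °C in 0.2 M K phosphate pH 7.4 with 1.5 mM MgCl2, 1.0 mM NaCN and 1 mg/mL NADPH. The 5'-cyano adducts were ether-extracted and measured by GC-EIMS SIM (m/z 109-111) with isotope and contaminant corrections.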

[2] = organism: Homo sapiens; assay: Percent Deuterium retention was measured for the corresponding alpha-cyano amine in the human liver microsomes and value from experiment II are reported.; in short: as §1
[3] = organism: Homo sapiens; assay: Percent Deuterium retention was measured for the corresponding alpha-cyano amine in the human liver microsomes and value from experiment III are reported; in short: as §1
[4] = organism: Oryctolagus cuniculus; assay: Percent Deuterium retention was measured for the corresponding alpha-cyano amine in the Dutch rabbit liver microsomes and value from experiment I are reported.
In short: (§2)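 Liver microsomes from male Dutch rabbits (homogenized in 2 mL KCl/g liver), 3 mg protein/mL. The E or Z (S)-nicotine-5'-d1 (0.5 mM) was incubated in 0.2 M K phosphate pH 7.4 with 1.5 mM MgCl2, 1.0 mM NaCN and 1 mg/mL NADPH for 30 min at 37 °C.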

[5] = organism: Oryctolagus cuniculus; assay: Percent Deuterium retention was measured for the corresponding alpha-cyano amine in the Dutch rabbit liver microsomes and value from experiment II are reported.; in short: as §2
[6] = organism: Oryctolagus cuniculus; assay: Percent Deuterium retention was measured for the corresponding alpha-cyano amine in the Dutch rabbit liver microsomes and value from experiment IV are reported.; in short: as §2
[7] = organism: Oryctolagus cuniculus; assay: Percent Deuterium retention was measured for the corresponding alpha-cyano amine in the Dutch rabbit liver microsomes and value from experiment V are reported.; in short: as §2
[8] = organism: Oryctolagus cuniculus; assay: Percent Deuterium retention was measured for the corresponding alpha-cyano amine in the Dutch rabbit liver microsomes and value from experiment VI are reported.; in short: as §2
[9] = organism: Oryctolagus cuniculus; assay: Percent Deuterium retention was measured for the corresponding alpha-cyano amine in the Dutch rabbit liver microsomes and value from experiment III are reported.; in short: as §2
[10] = organism: Homo sapiens; assay: Percent Deuterium retention was measured for the corresponding alpha-cyano amine in the human liver microsomes and value from experiment III are reported.; in short: as §1
[11] = organism: Oryctolagus cuniculus; assay: Percent Deuterium retention was measured for the corresponding alpha-cyano amine in the Dutch rabbit liver microsomes and value from experimentI V are reported.; in short: as §2

| SMILES | Deuterium retention [1] [%] | Deuterium retention [2] [%] | Deuterium retention [3] [%] | Deuterium retention [4] [%] | Deuterium retention [5] [%] | Deuterium retention [6] [%] | Deuterium retention [7] [%] | Deuterium retention [8] [%] | Deuterium retention [9] [%] | Deuterium retention [10] [%] | Deuterium retention [11] [%] |
| --- | --- | --- | --- | --- | --- | --- | --- | --- | --- | --- | --- |
| CN1[C@@H](C#N)CC[C@H]1c1cccnc1 | 92 | 84 | 91 | 87 | 81 | 79 | 77 | 88 | 89 | – | – |
| CN1[C@H](C#N)CC[C@H]1c1cccnc1 | 3 | 24 | – | 34 | 22 | – | 27 | 16 | 30 | 3 | 28 |
